Type in all cases: functional
One test relates to HL-60. The test is described as follows: Growth inhibition of human HL60 cells at 50 uM after 48 hrs by MTT assay. The following applies: HL-60, 48 h, read-out: GI. The essentials: (§1)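 Single-concentration MTT screen at 50 µM over 48 h in 96-well plates. Compounds giving >50% inhibition were rescreened at 30 µM. OD read at 570 nm, reference 620 nm. Result expressed as % growth inhibition versus untreated control. Mitomycin C, adriamycin or 5-fluorouracil used as positive controls. Mean ± SD of three independent experiments.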
For orientation: Tetrazolium assays rely on reduction of a dye to a coloured formazan, in cell work by metabolically active cells.

For the next test, the system named is ASPC1. The experiment in a line: Growth inhibition of human AsPC1 cells at 50 uM after 48 hrs by MTT assay. Particulars: ASPC1, 48 h, read-out: GI. The method, boiled down: as §1
The next test concerns Caco-2. The test is described as follows: Growth inhibition of human Caco2 cells at 50 uM after 48 hrs by MTT assay. The following applies: Caco-2, 48 h, read-out: GI. The essentials: as §1
For the next test, the system named is PC-3. The test is described as follows: Growth inhibition of human PC3 cells at 50 uM after 48 hrs by MTT assay. Particulars: PC-3, 48 h, read-out: GI. The method, boiled down:
as §1

The subject of another test is MIA PaCa-2. The test is described as follows: Growth inhibition of human MIAPaCa2 cells at 50 uM after 48 hrs by MTT assay. Particulars: MIA PaCa-2, 48 h, read-out: GI. The essentials:
as §1

The test system of a further test is MCF7. The test is described as follows: Growth inhibition of human MCF7 cells at 50 uM after 48 hrs by MTT assay. The following applies: MCF7, 48 h, read-out: GI. The essentials:
as §1

A further test relates to MDA-MB-435. The test is described as follows: Growth inhibition of human MDA-MB-435 cells at 50 uM after 48 hrs by MTT assay. The following applies: MDA-MB-435, 48 h, read-out: GI. The method, boiled down:
as §1

On to `CC1(C)CCc2cc(C(=O)/C=C/c3ccccc3)c3c(c2O1)CCC(C)(C)O3`, for which the inhibition of growth at 50 µM in the test on HL-60 came out at 32%; in the test with ASPC1, 17%; in the test on Caco-2, 34%; in the test with PC-3 it was 51%; with MIA PaCa-2, 24%; with MCF7, 14%. Besides, in the test with MDA-MB-435, the inhibition of growth at 50 µM is 47%.
As for `COc1ccc(OC)c(/C=C/C(=O)c2cc3c(c4c2OC(C)(C)CC4)OC(C)(C)CC3)c1`, the inhibition of growth at 50 µM stood at 27% in the test with HL-60; 2% in the test on ASPC1; 23% in the test on Caco-2; 36% with PC-3; 17% in the test on MIA PaCa-2; 15% in the test with MCF7. Besides, the inhibition of growth at 50 µM in the test on MDA-MB-435 amounted to 52%.
Consider `CC(=O)c1cc2c(c3c1OC(C)(C)CC3)OC(C)(C)CC2`, for which the inhibition of growth at 50 µM in the test with HL-60 came to 25%; in the test with ASPC1, 5%; in the test with Caco-2 it was 20%; in the test on PC-3, 19%; with MIA PaCa-2, 25%; with MCF7, 18%. In the test with MDA-MB-435, the inhibition of growth at 50 µM worked out at 2%.
`Cc1ccc(/C=C/C(=O)c2cc3c(c4c2OC(C)(C)CC4)OC(C)(C)CC3)cc1`: the inhibition of growth at 50 µM was 18% in the test with HL-60; 2% with ASPC1; 11% in the test on Caco-2; 48% in the test on PC-3; 41% in the test on MIA PaCa-2; 15% with MCF7. The inhibition of growth at 50 µM in the test on MDA-MB-435 was 38%.
As for `CC1(C)CCc2cc(C(=O)/C=C/c3cccc(Cl)c3)c3c(c2O1)CCC(C)(C)O3`, the inhibition of growth at 50 µM with HL-60 came out at 60%; in the test with ASPC1 it was 24%; in the test with Caco-2, 31%; in the test with PC-3, 59%; in the test on MIA PaCa-2 it was 24%; in the test with MCF7 it was 16%. The inhibition of growth at 50 µM in the test on MDA-MB-435 was found to be 54%.
Regarding `COc1cc(OC)c(/C=C/C(=O)c2cc3c(c4c2OC(C)(C)CC4)OC(C)(C)CC3)c(OC)c1`, the inhibition of growth at 50 µM came out at 77% in the test with HL-60; 5% in the test with ASPC1; 17% in the test on Caco-2; 62% with PC-3; 27% in the test with MIA PaCa-2; 26% in the test on MCF7. In addition, the inhibition of growth at 50 µM with MDA-MB-435 amounted to 32%.
For the compound `CC1(C)CCc2cc(C(=O)/C=C/c3ccccc3Cl)c3c(c2O1)CCC(C)(C)O3`, the inhibition of growth at 50 µM was found to be 41% in the test with HL-60; 15% in the test on ASPC1; 11% with Caco-2; 52% with PC-3; 31% with MIA PaCa-2; 9% in the test with MCF7. Further, in the test on MDA-MB-435, the inhibition of growth at 50 µM stood at 33%.
In the case of `COc1ccc(/C=C/C(=O)c2cc3c(c4c2OC(C)(C)CC4)OC(C)(C)CC3)cc1`, the inhibition of growth at 50 µM was determined as 5% in the test on HL-60; 12% in the test on ASPC1; 16% in the test on Caco-2; 63% in the test on PC-3; 30% in the test with MIA PaCa-2; 7% with MCF7. For the same compound, the inhibition of growth at 50 µM with MDA-MB-435 is 53%.
Turning to `CC1(C)CCc2cc(C(=O)/C=C/c3ccc(Br)cc3)c3c(c2O1)CCC(C)(C)O3`, the inhibition of growth at 50 µM in the test with HL-60 was 25%; with ASPC1, 27%; with Caco-2 it was 28%; in the test with PC-3, 33%; in the test with MIA PaCa-2 it was 45%; in the test on MCF7 it was 16%. For the same compound, in the test with MDA-MB-435, the inhibition of growth at 50 µM is 52%.
Take `CC1(C)CCc2cc(C(=O)/C=C/c3ccc(F)cc3)c3c(c2O1)CCC(C)(C)O3`: the inhibition of growth at 50 µM amounted to 38% in the test with HL-60; 28% in the test with ASPC1; 12% in the test on Caco-2; 59% in the test on PC-3; 38% in the test on MIA PaCa-2; 17% in the test on MCF7. The inhibition of growth at 50 µM in the test on MDA-MB-435 amounted to 52%.

The values above are taken from ChEMBL document CHEMBL2331355, “Synthesis, structure activity relationship and mode of action of 3-substitutedphenyl-1-(2,2,8,8-tetramethyl-3,4,9,10-tetrahydro-2H,8H-pyrano[2,3-f]chromen-6-yl)-propenones as novel anticancer agents in human leukaemia HL-60 cells” (Eur J Med Chem, 2013).
